“Also recorded” adds a separate entry of the source.
How the values were obtained:
[1] = test system: CYP1B1; assay: Real-time PCR, AHR target gene induction; format: cell-based, human; conditions: for CYP1B1 mRNA induction (in words): 24 h
[2] = test system: CYP1A1; assay: Real-time PCR, AHR target gene induction; format: cell-based, human; conditions: for CYP1A1 mRNA induction (in words): 24 h, BAP/CRY 0.1-3.5 μM
[3] = test system: CYP1A1; assay: Western blot, protein level; format: cell-based, human; conditions: HaCaT WT, 24 h and 48 h
[4] = test system: CYP1B1; assay: Western blot, protein level; format: cell-based, human; conditions: HaCaT WT, 24 h and 48 h
[5] = test system: HaCaT WT cells; assay: Targeted metabolomics; format: cell-based, human; conditions: 48 h; for change of Gln level vs control (in words) / change of PCaa_C36:2 level vs control (in words) / C4:1 concentration / C4 concentration / C6 (C4:1-DC) concentration / C10:2 concentration / C12-DC concentration / C12:1 concentration / C18:1-OH concentration / C18:2 concentration / Gln concentration / PCaa_C32:2 concentration / PCaa_C36:2 concentration / PCae_C32:1 concentration / PCae_C34:2 concentration / PCae_C34:3 concentration / PCae_C36:2 concentration / PCae_C36:3 concentration / PCae_C38:1 concentration / PCae_C38:2 concentration / PCae_C38:3 concentration / PCae_C38:4 concentration / PCae_C40:4 concentration / PCae_C40:5 concentration / SM_C16:1 concentration / alpha-AAA concentration / change of alpha-AAA level vs control (in words) / change of carnitines (e.g. C18:2) vs control (in words): BAP 1 μM, DALP 0.01 μM; for change of Gln level vs control (in words) / change of PCaa_C36:2 level vs control (in words) / C4:1 concentration / C4 concentration / C6 (C4:1-DC) concentration / C10:2 concentration / C12-DC concentration / C12:1 concentration / C18:1-OH concentration / C18:2 concentration / Gln concentration / PCaa_C32:2 concentration / PCaa_C36:2 concentration / PCae_C32:1 concentration / PCae_C34:2 concentration / PCae_C34:3 concentration / PCae_C36:2 concentration / PCae_C36:3 concentration / PCae_C38:1 concentration / PCae_C38:2 concentration / PCae_C38:3 concentration / PCae_C38:4 concentration / PCae_C40:4 concentration / PCae_C40:5 concentration / SM_C16:1 concentration / alpha-AAA concentration: CRY 1 μM; for C4:1 concentration / C4 concentration / C6 (C4:1-DC) concentration / C10:2 concentration / C12-DC concentration / C12:1 concentration / C18:1-OH concentration / C18:2 concentration / Gln concentration / PCaa_C32:2 concentration / PCaa_C36:2 concentration / PCae_C32:1 concentration / PCae_C34:2 concentration / PCae_C34:3 concentration / PCae_C36:2 concentration / PCae_C36:3 concentration / PCae_C38:1 concentration / PCae_C38:2 concentration / PCae_C38:3 concentration / PCae_C38:4 concentration / PCae_C40:4 concentration / PCae_C40:5 concentration / SM_C16:1 concentration / alpha-AAA concentration: mean ± SD
In short: (§1)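 Cells in DMEM with 10% FCS were seeded at 1 × 10^5 cells/mL and exposed 24 h later for 48 h, 4 replicates; vehicle controls got 0.1% DMSO. Cells were washed with ice-cold 155 mM ammonium formate pH 7.4, pelleted, weighed and snap-frozen. Extracts went on the p180 kit with isotope-labelled standards, phenylisothiocyanate derivatisation and 5 mM ammonium acetate/methanol extraction. Read by LC–MS/MS (positive) and FIA-MS/MS (±), MRM; μM normalised to pellet weight.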

[6] = test system: HaCaT WT cells; assay: Enzymatic determination of glutamine; format: cell-based, human; conditions: 48 h, BAP 1 μM, CRY 1 μM, DALP 0.01 μM
[7] = test system: HaCaT WT cells; assay: MTT assay; format: cell-based, human; conditions: HaCaT WT, 48 h, up to 20 μM
[8] = MTT assay; format: cell-based, human; conditions: human, HaCaT wild-type (WT) cells; for EC50 at 48 h: calculated EC50 (cytotoxicity, viability), HaCaT WT, MTT
[9] = test system: HaCaT AHR-KD cells; assay: MTT assay; format: cell-based, human; conditions: HaCaT AHR-KD, 48 h, up to 20 μM
[10] = MTT assay; format: cell-based, human; conditions: human, HaCaT AHR knockdown (AHR-KD) cells
[11] = test system: carnitine palmitoyltransferase 1 (CPT1); conditions: liver of rats upon treatment; ref [55], [56]; cited from earlier work
[12] = test system: HaCaT AHR-KD cells; assay: Targeted metabolomics; format: cell-based, human; conditions: 48 h
In short: as §1

[13] = HaCaT cells, 2 and 8 h, up to 1 μM, data not shown

| Compound | change of Gln level vs control (in words) [5] | change of PCaa_C36:2 level vs control (in words) [5] | C4:1 concentration [5] [nmol/g pellet weight] | C4 concentration [5] [nmol/g pellet weight] | C6 (C4:1-DC) concentration [5] [nmol/g pellet weight] | C10:2 concentration [5] [nmol/g pellet weight] | C12-DC concentration [5] [nmol/g pellet weight] | C12:1 concentration [5] [nmol/g pellet weight] | C18:1-OH concentration [5] [nmol/g pellet weight] | C18:2 concentration [5] [nmol/g pellet weight] | Gln concentration [5] [nmol/g pellet weight] | PCaa_C32:2 concentration [5] [nmol/g pellet weight] | PCaa_C36:2 concentration [5] [nmol/g pellet weight] | PCae_C32:1 concentration [5] [nmol/g pellet weight] | PCae_C34:2 concentration [5] [nmol/g pellet weight] | PCae_C34:3 concentration [5] [nmol/g pellet weight] | PCae_C36:2 concentration [5] [nmol/g pellet weight] | PCae_C36:3 concentration [5] [nmol/g pellet weight] | PCae_C38:1 concentration [5] [nmol/g pellet weight] | PCae_C38:2 concentration [5] [nmol/g pellet weight] | further results |
| --- | --- | --- | --- | --- | --- | --- | --- | --- | --- | --- | --- | --- | --- | --- | --- | --- | --- | --- | --- | --- | --- |
| c1ccc2c(c1)ccc1c3ccccc3ccc21 [CRY, chrysene] | weakly | increased | 0.9 ± 0.2 | 2.3 ± 0.5 | 1.9 ± 0.3 | 0.9 ± 0.1 | 3.3 ± 0.6 | 1.0 ± 0.2 | 0.8 ± 0.1 | 0.8 ± 0.1 | 114.3 ± 12.8 | 127.8 ± 17.3 | 2097.1 ± 262.1 | 231.2 ± 36.0 | 275.4 ± 48.2 | 29.7 ± 5.0 | 385.0 ± 53.6 | 120.5 ± 17.9 | 29.9 ± 5.0 | 78.0 ± 13.3 | CYP1B1 mRNA induction (in words) ([1]; HaCaT AHR-KD, CRY 0.1-3.5 μM): no significant induction; CYP1B1 mRNA induction (in words) ([1]; HaCaT WT, BAP/CRY 0.1-3.5 μM, DALP 0.01-0.03 μM): inducing both genes in WT cells but less strongly; CYP1A1 mRNA induction (in words) ([2]; HaCaT AHR-KD): no significant induction; CYP1A1 mRNA induction (in words) ([2]; HaCaT WT, DALP 0.01-0.03 μM): inducing both genes in WT cells but less strongly; CYP1A1 protein induction (in words) [3]: moderate induction; CYP1B1 protein induction (in words) [4]: moderate induction; SM, AC, LPC and BA concentrations vs control (in words) ([5]; 1 μM): remained completely unaffected; PCae_C38:3 concentration [5]: 34.7 ± 5.8 nmol/g pellet weight; PCae_C38:4 concentration [5]: 70.5 ± 9.1 nmol/g pellet weight; PCae_C40:4 concentration [5]: 12.8 ± 2.0 nmol/g pellet weight; PCae_C40:5 concentration [5]: 33.3 ± 4.2 nmol/g pellet weight; SM_C16:1 concentration [5]: 35.0 ± 3.8 nmol/g pellet weight; alpha-AAA concentration [5]: 14.2 ± 3.8 nmol/g pellet weight; relative Gln level, enzymatic assay (in words) [6]: could not confirm the effect; cytotoxicity / cell viability (in words) [7]: strong cytotoxic effects; EC50 at 48 h [8]: 3800 nM; cytotoxicity / cell viability (in words) [9]: strong cytotoxic effects; EC50 at 48 h [10]: 2000 nM |
| Clc1cc2c(cc1Cl)Oc1cc(Cl)c(Cl)cc1O2 [TCDD, 2,3,7,8-tetrachlorodibenzo-p-dioxin] | – | – | – | – | – | – | – | – | – | – | – | – | – | – | – | – | – | – | – | – | increase of carnitine palmitoyltransferase 1 (CPT1) [11]: more than 3 fold |
| c1ccc2c(c1)cc1ccc3cccc4c5ccccc5c2c1c34 [DALP, dibenzo[a,l]pyrene] | strongly lowered | measurable but insignificant decrease | 1.3 ± 0.1 | 2.9 ± 0.3 | 2.5 ± 0.2 | 1.1 ± 0.1 | 4.2 ± 0.2 | 1.4 ± 0.1 | 1.0 ± 0.0 | 1.1 ± 0.1 | 65.7 ± 23.9 | 81.9 ± 9.5 | 1417.7 ± 173.7 | 164.7 ± 17.4 | 170.7 ± 25.4 | 20.8 ± 3.3 | 235.3 ± 25.3 | 65.2 ± 8.9 | 18.7 ± 1.2 | 50.7 ± 5.2 | CYP1B1 mRNA induction at earlier time-points (in words) [1, 13]: no significant induction; CYP1A1 mRNA induction (in words) ([2]; HaCaT WT, DALP 0.01-0.03 μM): only weakly increased; CYP1A1 mRNA induction at earlier time-points (in words) [2, 13]: no significant induction; CYP1A1 protein induction (in words) [3]: no induction; CYP1B1 protein induction (in words) [4]: no induction; PCae_C38:3 concentration [5]: 18.5 ± 1.8 nmol/g pellet weight; PCae_C38:4 concentration [5]: 38.1 ± 4.0 nmol/g pellet weight; PCae_C40:4 concentration [5]: 7.6 ± 0.5 nmol/g pellet weight; PCae_C40:5 concentration [5]: 16.5 ± 1.5 nmol/g pellet weight; SM_C16:1 concentration [5]: 25.5 ± 2.1 nmol/g pellet weight; alpha-AAA concentration [5]: 2.0 ± 1.1 nmol/g pellet weight; change of alpha-AAA level vs control (in words) [5]: strong down-regulation; change of carnitines (e.g. C18:2) vs control (in words) [5]: strong up-regulation; relative Gln level, enzymatic assay (in words) [6]: downregulated approximately two-fold; cytotoxicity / cell viability (in words) [7]: enhanced cytotoxicity; also recorded: very strong cytotoxicity; EC50 at 48 h [8]: 35 nM; cytotoxicity / cell viability (in words) [9]: remained unaffected; metabolite levels vs control (in words) ([12]; 0.01 μM): remained virtually unaffected |
| c1ccc2c(c1)cc1ccc3cccc4ccc2c1c34 [BAP, benzo[a]pyrene] | strongly lowered | increased | 1.1 ± 0.1 | 2.5 ± 0.3 | 2.3 ± 0.2 | 1.0 ± 0.1 | 3.8 ± 0.2 | 1.2 ± 0.1 | 0.9 ± 0.1 | 1.0 ± 0.1 | 77.1 ± 18.2 | 103.6 ± 11.5 | 2039.2 ± 198.8 | 198.8 ± 17.1 | 238.2 ± 23.8 | 26.8 ± 3.1 | 354.1 ± 28.2 | 108.6 ± 10.5 | 29.7 ± 2.2 | 74.9 ± 6.3 | PCae_C38:3 concentration [5]: 33.8 ± 3.9 nmol/g pellet weight; PCae_C38:4 concentration [5]: 69.0 ± 7.3 nmol/g pellet weight; PCae_C40:4 concentration [5]: 11.7 ± 1.5 nmol/g pellet weight; PCae_C40:5 concentration [5]: 30.0 ± 2.5 nmol/g pellet weight; SM_C16:1 concentration [5]: 35.3 ± 3.4 nmol/g pellet weight; alpha-AAA concentration [5]: 5.7 ± 1.8 nmol/g pellet weight; change of alpha-AAA level vs control (in words) [5]: strong down-regulation; change of carnitines (e.g. C18:2) vs control (in words) [5]: strong up-regulation; viability at 48 h, 20 µM [8]: ~80%; change of Gln level vs control (in words) ([12]; BAP 1 μM, CRY 1 μM, DALP 0.01 μM): decreased |
